NR2E3 ag-1: NR2E3 agonists in two-hybrid cells, primary screen, cell-based, luminescence, CHO-S, Gal4-NCOR/VP16-NR2E3. hit rate 0.35% among 360,000. AID 602229, 2012. Photoreceptor-specific nuclear receptor (Homo sapiens), Q9Y5X4. inhibition of corepressor binding, % at 3.98 µM. luciferase;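 active = inhibition above the mean of all tested compounds plus 3 SD, cut at about 70% in these data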;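 also: 0% = DMSO with NR2E3 transfected cells and 100% = cells lacking NR2E3 construct; higher means lower luciferase signal from less NR2E3 corepressor binding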
PG9 binder: binders of HIV-1 gp120 antibody PG9, primary screen, biochemical, TR-FRET | HIV-1 gp120 / PG9 antibody interaction | TR-FRET gp120-PG9 antibody binding | inhibition, % at 6.7 µM | hit rate 0.43% among 360,000; in the data active = inhibition above about 8.5%
NR2E3 ag-2: inhibitors of NR2E3-RetCOR corepressor binding, primary screen, NR2E3 agonist project, biochemical, TR-FRET, GST-NR2E3, biotin-RetCOR; Photoreceptor-specific nuclear receptor (Homo sapiens), Q9Y5X4; 1536-well; inhibition of corepressor binding, % at 4.78 µM; hit rate 0.12% among 320,000; AID 2300, 2010;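 active = percent inhibition above the cutoff of mean plus 3 SD of all tested compounds, set per screening campaign, cut at about 20% in these data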;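 also: 0% = DMSO wells and 100% = biotin wells as full block of FRET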
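System: GST-tagged NR2E3 plus biotinylated RetCOR corepressor; Buffer or medium: pH 7.5 Tris-based buffer; Probe or stimulus: RetCOR corepressor, biotinylated, 7 nM; Doses: compound at 4.8 µM, single dose; Schedule: 5 h incubation at 4 °C; Technique: time-resolved FRET; Evaluation: percent inhibition of TR-FRET ratio; Replication: one well per compound, singlicate testing.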
NR1D1 modulator: modulators of Rev-erb alpha DNA binding, primary screen, biochemical, FITC-DNA, fluorescence polarization, uHTS. Rev-erbα–FITC-DNA binding, 90 min. activity, % at 10 µM. hit rate 0.79% among 370,000. AID 1259318, 2017;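 active = activity above about 14%, limit read from the data; passing the limit was not always enough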;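 also: 0% = DMSO wells with 35 nM protein and 100% = DMSO wells with 750 nM protein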
Target sequence (P20393 whole entry, looked up): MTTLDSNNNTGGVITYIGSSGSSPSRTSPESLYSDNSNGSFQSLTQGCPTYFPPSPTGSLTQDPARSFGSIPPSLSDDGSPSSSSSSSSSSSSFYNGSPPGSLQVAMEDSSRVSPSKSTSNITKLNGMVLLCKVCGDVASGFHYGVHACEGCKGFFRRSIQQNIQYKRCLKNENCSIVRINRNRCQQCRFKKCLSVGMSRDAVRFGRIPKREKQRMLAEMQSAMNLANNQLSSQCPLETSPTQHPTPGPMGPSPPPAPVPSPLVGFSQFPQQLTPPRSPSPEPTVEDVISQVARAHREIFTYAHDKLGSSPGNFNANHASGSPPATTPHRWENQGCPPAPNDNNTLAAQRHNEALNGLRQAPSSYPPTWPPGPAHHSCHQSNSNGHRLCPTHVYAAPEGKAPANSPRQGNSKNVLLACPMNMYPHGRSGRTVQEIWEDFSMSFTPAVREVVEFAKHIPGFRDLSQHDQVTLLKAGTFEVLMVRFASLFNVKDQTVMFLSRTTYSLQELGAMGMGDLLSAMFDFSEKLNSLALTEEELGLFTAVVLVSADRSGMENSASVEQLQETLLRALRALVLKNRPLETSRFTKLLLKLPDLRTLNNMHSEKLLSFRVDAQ
PG9 binder conf: binders of anti-gp120 antibody PG9, confirmation, biochemical, TR-FRET. hit rate 90% among 1,500. TR-FRET PG9 antibody binding. shares compounds with PG9 binder. inhibition, % at 6.7 µM. AID 651571, 2012; in the data active = inhibition above about 9%
PGV04 Ab binding: binders of control antibody PGV04, counter-screen for PG9 antibody binder project, biochemical, TR-FRET, distinct HIV envelope site. shares compounds with PG9 binder. inhibition, % at 6.7 µM. hit rate 95% among 1,500. TR-FRET PGV04 antibody-gp120 binding; in the data active = inhibition above about 9.5%
An asterisk follows results filed as active. An excerpt weighted towards active compounds, which were near 1.5% of everything screened.

How did COc1ccc(C(=O)Nc2cc(C(C)=O)c(C)oc2=O)cc1 do in these assays?
NR2E3 ag-1: -24; PG9 binder: -2; NR2E3 ag-2: 5; NR1D1 modulator: 0

Results for CN(C)[C@H]1CCN(c2cccc3c2S(=O)(=O)N(C2CC2)CCCO3)C1 ?
NR1D1 modulator: -4

What do the screens show for `CCOC(=O)Cc1ncccc1C(=O)Nc1ccc(Oc2ccccc2)cc1`?
NR2E3 ag-1: 7; PG9 binder: -2; NR2E3 ag-2: -1; NR1D1 modulator: -2

Results for COc1cccc(/C=C2\CC3(OC(=O)c4ccco4)CCCN2C3)c1 (stereo not given) ?
NR1D1 modulator: 12

How did O=S(=O)(c1ccc(Cl)cc1)N1CCN(c2ncccn2)CC1 do in these assays?
NR2E3 ag-1: 12; PG9 binder: 16*; NR2E3 ag-2: 4; NR1D1 modulator: 5; PG9 binder conf: 26*; PGV04 Ab binding: 32*

What do the screens show for `O=C(O)c1ccc(Cn2c(SCc3cc(=O)n4cc(Br)ccc4n3)nc3ccsc3c2=O)cc1`?
PG9 binder: 5; NR2E3 ag-2: 2; NR1D1 modulator: -4

Results for N#Cc1c(SC(C(=O)O)c2ccccc2)nc2c(c1-c1cccs1)CCCC2 (stereo not given) ?
NR2E3 ag-1: -25; PG9 binder: 20*; NR2E3 ag-2: 16; NR1D1 modulator: -8; PG9 binder conf: 32*; PGV04 Ab binding: 44*

What do the screens show for `CCCc1cc(=O)[nH]c(SCC(=O)Nc2ccc([N+](=O)[O-])cc2C#N)n1`?
NR2E3 ag-1: -21; PG9 binder: 2; NR2E3 ag-2: 2; NR1D1 modulator: 2

How did COc1ccc(-c2nc3c(C)cc(Br)cn3c2CC(C)(C)C)cc1OC do in these assays?
NR2E3 ag-1: 4; PG9 binder: 22*; NR1D1 modulator: -3; PG9 binder conf: 25*; PGV04 Ab binding: 40*

How did CCCCNC(=O)C(NC(=O)c1cccc(C(F)(F)F)c1)C(=O)c1ccccc1 (stereo not given) do in these assays?
NR2E3 ag-1: -8; PG9 binder: 27*; NR1D1 modulator: -9; PG9 binder conf: 41*; PGV04 Ab binding: 55*

Results for Cc1onc(-c2ccccc2)c1C(=O)Nc1cccc2nsnc12 ?
NR2E3 ag-1: -39; PG9 binder: 66*; NR2E3 ag-2: -2; NR1D1 modulator: 16; PG9 binder conf: 72*; PGV04 Ab binding: 81*

How did COc1ccc(OC)c(NC(=O)CSc2nncc3ccccc23)c1 do in these assays?
NR2E3 ag-1: 3; PG9 binder: 13*; NR2E3 ag-2: 4; NR1D1 modulator: 2; PG9 binder conf: 8; PGV04 Ab binding: 10*

How did Cn1c2ccccc2c(=O)c2c(=O)n(CCCc3ccccc3)cnc21 do in these assays?
NR1D1 modulator: -3

What do the screens show for `COc1ccc(C)cc1S(=O)(=O)N(C)CC(=O)NCc1ccccn1`?
NR2E3 ag-1: -13; PG9 binder: -2; NR2E3 ag-2: 5; NR1D1 modulator: 4

What do the screens show for `COC(=O)c1sc(NC(=O)CSc2nc3cccnc3n2C)nc1C`?
NR2E3 ag-1: -11; PG9 binder: 22*; NR2E3 ag-2: -4; NR1D1 modulator: 3; PG9 binder conf: 33*; PGV04 Ab binding: 45*

How did C=CC[C@H](CC(=O)OC(C)(C)C)C(=O)OC[C@H]1CCCN1C(=O)[C@H](CC=C)CC(=O)NCCO do in these assays?
NR2E3 ag-1: -18; PG9 binder: 1; NR1D1 modulator: 1

Results for Cc1ccccc1NC(=O)Nc1nc2ccc(S(C)(=O)=O)cc2s1 ?
NR2E3 ag-1: -50; PG9 binder: 11*; NR2E3 ag-2: 4; NR1D1 modulator: 6; PG9 binder conf: 12*; PGV04 Ab binding: 28*

Results for COc1ccc(-c2cn3c(C)c(C(=O)Nc4cc(NC(C)=O)ccc4OC)sc3n2)cc1 ?
NR2E3 ag-1: -86; PG9 binder: 12*; NR2E3 ag-2: -54; NR1D1 modulator: -4; PG9 binder conf: 9.8*; PGV04 Ab binding: 31*

Results for CCc1c(C)nc(SCC(=O)c2cccs2)c(C#N)c1C ?
NR2E3 ag-1: -242; PG9 binder: -3; NR2E3 ag-2: -3; NR1D1 modulator: 3

What do the screens show for `S=c1[nH]ccc2ccccc12`?
NR2E3 ag-1: -32; PG9 binder: 11*; NR1D1 modulator: -5; PG9 binder conf: 4; PGV04 Ab binding: 11*

How did CC(=O)Nc1cc(C(F)(F)F)ccc1N1CCOCC1 do in these assays?
NR2E3 ag-1: -17; PG9 binder: -1; NR2E3 ag-2: 5; NR1D1 modulator: -5

Results for COc1nnc(-c2ccc(C)cc2)c2ccccc12 ?
NR2E3 ag-1: 9; PG9 binder: 1; NR1D1 modulator: 11

Results for CCN(C(=O)COC(=O)C(Cc1ccccc1)N1C(=O)c2ccccc2C1=O)C1CCS(=O)(=O)C1 (stereo not given) ?
NR2E3 ag-1: -6; PG9 binder: 2; NR2E3 ag-2: 1; NR1D1 modulator: 3

How did COC(=O)Nc1cc(C)nc2ccccc12 do in these assays?
NR2E3 ag-1: 18; PG9 binder: 1; NR2E3 ag-2: 2; NR1D1 modulator: -1

How did O=C(Nc1nccs1)c1ccc(COc2ccccc2)o1 do in these assays?
NR2E3 ag-1: -80; PG9 binder: 9.3*; NR2E3 ag-2: 0; NR1D1 modulator: 8; PG9 binder conf: 13*; PGV04 Ab binding: 20*

Results for Cn1cncc1[C@@](N)(c1ccc(Cl)cc1)c1ccc2c(c1)c(-c1cccc(Cl)c1)cc(=O)n2C ?
NR1D1 modulator: 14

Results for COc1ccc2c(c1)C(C)CC(C)(C)N2C(=O)CSc1ncn[nH]1 (stereo not given) ?
NR2E3 ag-1: -24; PG9 binder: 16*; NR2E3 ag-2: 4; NR1D1 modulator: -7; PG9 binder conf: 11*; PGV04 Ab binding: 15*

What do the screens show for `CCOC(=O)[C@@]12CCCC3=C1N(CCC3)C(=O)[C@H]2CC(=O)NCC1CCCCC1`?
NR1D1 modulator: -4

What do the screens show for `COc1ccc(C2C(C(=O)Nc3ccc(Cl)cc3)CCC(=O)N2c2ccc(OC)cc2)cc1` (stereo not given)?
NR1D1 modulator: -3

From PubChem BioAssay
